# Source: paper PMC5417336 (Journal of immunology (Baltimore, Md. : 1950), 2017)
# “Also recorded” adds a separate entry of the source. Read-outs that look alike come from different tables or passages of the source.
# Experiments:
# [1] = test system: classical pathway (CP) complement activation, MAC deposition; test: CP-specific complement ELISA, MAC deposition; type: biochemical, human
# How it was run: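 Plates carry 3 μg ml−1 human IgM, blocked with BSA/Tween-20. Test compound (250 μM, or 0–625 μM series; 2.5% DMSO) is mixed with 1% normal human serum in HEPES pH 7.3 buffer with 2 mM CaCl2, 0.5 mM MgCl2 and gelatin. Serum-titration arm: fixed 500 μM compound or DMSO vehicle, serum 0–4% (v/v). Incubated 1 h at 37°C. Read-out: anti-MAC aE11 (1/300). Normalised to vehicle mean as 100%.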
# C5/C3b interaction = C5/C3b interaction (Homo sapiens, UniProt P01024); test: LE-SPR competition assay B23-C5/C3b; type: binding
# How it was run: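 B23-C5 (250 nM) was co-injected over oriented biotin-C3b (4,460 RU) with competitor: unlabelled C5 (250 nM), TRX-4W9A (12 μM) or compstatin peptide (65 μM) in HBS-T. Runs with small molecules used buffer with 5% (v/v) DMSO. A parallel competitor-only injection served for epigram calculation. Residual binding was the mean eRU over 10 s before injection stop, relative to B23-C5 alone or DMSO vehicle. Each run was done 2–4 times.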
# [2] = test system: alternative pathway (AP) complement activation, MAC deposition; test: AP-specific complement ELISA, MAC deposition; type: biochemical, human; conditions: 250 μM, 20% (v/v) serum
# How it was run: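 Wells coated overnight with 25 μg ml−1 Salmonella typhosa LPS in 100 mM carbonate pH 9.6, then blocked 1 h at 37°C with PBS/1% BSA/0.05% Tween-20. Test compound (250 μM final, 2.5% DMSO) is mixed with 20% (v/v) normal human serum in HEPES pH 7.5, gelatin, NaCl, 5 mM MgCl2, 5 mM EGTA. Incubated 1 h at 37°C. MAC detected with anti-C5b-9 aE11 (1/300). Signal expressed against mean vehicle as 100%.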
# compstatin/C3b binding = compstatin/C3b binding (Homo sapiens, UniProt P01024); test: LE-SPR competition assay B23-TRX-4W9A; conditions: 500 μM compound, 500 nM B23-TRX-4W9A vs 5% DMSO
# How it was run: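 B23-labelled TRX-4W9A (500 nM) was co-injected with 500 μM test compound, 5% (v/v) DMSO vehicle, or 65 μM compstatin peptide (positive control) over oriented biotin-C3b (3,800 and 3,100 RU surfaces). Running buffer contained 5% DMSO, and competitor-only injections served for epigram calculation. Residual binding was the mean eRU over 10 s before injection stop, relative to DMSO control. Each compound was tested on at least two independent C3b surfaces.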
# [3] = test system: C5a production (C5 cleavage); test: C5a capture ELISA of CP ELISA reactions; type: biochemical, human; conditions: fixed 500 μM cmp-5, serum 0–4% (v/v); DMSO control 1.55% (v/v)
# How it was run: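 Completed CP ELISA reactions (IgM-coated plates, CP buffer, 1 h at 37°C; fixed 500 μM test compound or DMSO vehicle, serum 0–4% (v/v)) were diluted 2-fold onto plates coated overnight at room temperature with 1 μg ml−1 anti-C5a neoepitope mAb. Incubation 1 h at RT with rocking. Detection used rabbit anti-human C5a (1/200, 1 h RT), then goat anti-rabbit-HRP (1/5000, 1 h) and TMB, read at 450 nm. Signals normalised to the mean vehicle control as 100%.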
# [4] = Compound solubility in CP ELISA assay buffer; type: physicochemical; conditions: aqueous buffer
# [5] = test system: C4b deposition (classical pathway); test: CP ELISA, C4b deposition; type: biochemical, human; conditions: concentrations up to 625 μM, 1% (v/v) serum
# How it was run: (§1)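 Wells coated overnight with 3 μg ml−1 human IgM in carbonate pH 9.6, then blocked with BSA/Tween-20 in PBS. Test compound (250 μM single concentration, or series up to 625 μM; 2.5% DMSO) is added to 1% (v/v) normal human serum in HEPES pH 7.3, gelatin, NaCl, 2 mM CaCl2, 0.5 mM MgCl2. Incubated 1 h at 37°C. Detection: anti-C3b WM1 or anti-C4b C4-1 (1/300). Normalised to mean vehicle as 100%.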
# [6] = test system: C3b deposition (classical pathway); test: CP ELISA, C3b deposition; type: biochemical, human; conditions: concentrations up to 625 μM, 1% (v/v) serum
# How it was run: as §1
# C3b [7] = biological target: T1, C3b (Homo sapiens, UniProt P01024); type: binding; conditions: read-out: KD for C3b, conventional SPR, C5; 1:1 Langmuir kinetic model
# How it was run: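 Biotinylated C3b was captured on a NeutrAvidin-coupled sensor chip (6,560 RU surface for C5). Native C5 in HBST ran as a two-fold concentration series: 2 min injection, 3 min dissociation, 30 μl min−1, no regeneration. KD came from a 1:1 Langmuir kinetic fit of reference-corrected sensorgrams.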
# C3b [8] = biological target: T1, C3b; test: Label-enhanced SPR; type: binding; conditions: read-out: KD for C3b, LE-SPR, B23-C5; 1:1 Langmuir kinetic model
# How it was run: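 C5 was dialysed into PBS pH 7.4 (2 h, RT), labelled 1 h in the dark with 5-fold molar excess NHS-B23 dye, then dialysed into HBS overnight at 4°C. A two-fold concentration series ran over oriented biotin-C3b (5,160 RU) at 10 μl min−1 with 1 min association and 1 min dissociation. An unlabelled injection at the top concentration weighted dip width and position to give epigrams (eRU). KD from a 1:1 Langmuir kinetic fit.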
# [9] = biological target: T2, site-specifically biotinylated C3b (human, UniProt P01024 23-667; P01024 749-1663, site-specifically biotinylated with EZ-link Maleimide-PEG2-biotin); test: SPR
# [10] = biological target: T2, site-specifically biotinylated C3b; test: AlphaScreen or HTRF
# [11] = biological target: T2, site-specifically biotinylated C3b; test: SPR; remark: listed apart in the source
# [12] = biological target: T2, site-specifically biotinylated C3b; test: SPR; remark: listed apart in the source
molecule,measurement,setting,value
"Cc1ccnn1-c1cccc(NC(=O)CC2OC(=O)c3ccccc32)c1 (stereo not shown) [cmp-5, N-(3-(5-methyl-1H-pyrazol-1-yl)phenyl)-2-(3-oxo-1,3-dihydroisobenzofuran-1-yl)acetamide]",inhibition of MAC deposition in CP ELISA,"[1]; 250 μM, 1% (v/v) serum",significant inhibition
same,MAC deposition relative to control response (CP ELISA),"[1]; 250 μM, 1% (v/v) serum, n=13",59 ± 2.4%
same,"EC50 of serum, MAC deposition","[1]; fixed 500 μM cmp-5, serum 0–4% (v/v), DMSO control 0.88% (v/v)",1.43 % (v/v)
same,"effect on B23-C5/C3b interaction, small molecules","C5/C3b interaction; 500 μM compound, 250 nM B23-C5 vs 5% DMSO vehicle",did not affect; also recorded: failed to perturb
same,inhibition of the AP (MAC deposition),[2],significant inhibition
same,MAC deposition relative to control response (AP ELISA),[2]; n=5,73 ± 4.6%
same,effect on B23-TRX-4W9A-specific LE-SPR signal (C3b binding),compstatin/C3b binding,reduction of specific C3b-binding; also recorded: modest ability to compete
same,"EC50 of serum, C5a production",[3],2.04 % (v/v)
same,solubility,[4],~600 µM
same,"effect on C4b deposition, CP ELISA",[5],no effect
same,"effect on C3b deposition, CP ELISA",[6],no effect
"C5: complement component C5, purified protein (Complement Technologies)","effect on B23-C5/C3b LE-SPR signal, protein/peptide competitors","C5/C3b interaction; 250 nM B23-C5, 250 nM unlabeled C5, 12 μM TRX-4W9A or 65 μM compstatin peptide",reduces the B23-C5 specific LE-SPR signal
same,reduction of specific binding of B23-C5 to C3b,"C5/C3b interaction; 250 nM B23-C5, competitor 250 nM unlabeled C5 or 12 μM TRX-4W9A, HBS-T",~50%
same,Kd,C3b [7],350 nM
B23-C5: C5 labeled with NHS-B23 dye,Kd,C3b [8],3200 nM
ENLYFQGGSGSGSGICVWQDWGAHRCT (designed binder) [thioredoxin-compstatin fusion protein (TRX-4W9A)],Kd,[9],770 nM
"untagged Ba(1–3) (domain or fragment, human, UniProt P00751 35-220, looked up) GSCSLEGVEIKGGSFRLLQEGQALEYVCPSGFYPYPVQTRTCRSTGSWSTLKTQDQKTVRKAECRAIHCPRPHDFENGEYWPRSPYYNVSDEISFHCYDGYTLRGSANRTCQVNGRWSGQTAICDNGAGYCSNPGIPIGTRKVGSQYRLEDSVTYHCSRGLTLRGSQRRTCQEGGSWSGTEPSCQD",Kd,[10],4700 nM
"ENLYFQGGSGSGSGICVWQDWGAHRCT (designed binder, labeled with the dye reagent Episentec NHS-B23 (5-fold molar excess)) [B23 dye-labeled TRX-4W9A]",Kd,[11],790 nM
same,Kd,[12],560 nM
